Measured values from ChEMBL document CHEMBL1154716, “Synthesis of some new S-triazine based chalcones and their derivatives as potent antimicrobial agents” (2010).
Values after ≈ are worked out from the molar mass of the structure shown. Active and inactive are the calls of the source. No cut-off for these calls is given here.

Columns and labels:
Staphylococcus aureus [1] = experiment: Antimicrobial activity against Staphylococcus aureus after 24 hrs by microdilution technique; assay type: functional
Procedure, shortened: (§1)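 Broth microdilution in LB medium. Inoculum is 1.0 × 10^4 cfu per well, from a saline-adjusted suspension of 1.0 × 10^5 cfu/ml. Compounds are dissolved in DMSO. Incubated 24 h at 28 C. MIC is the lowest concentration with no visible growth under a binocular microscope. MBC is read by subculture into fresh broth for 72 h, with no growth taken as 99.5% kill. OD is read at 655 nm.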

Staphylococcus aureus [2] = experiment: Antimicrobial activity against Staphylococcus aureus at 10 ug/disk after 24 hrs by disk diffusion assay; assay type: functional
Procedure, shortened: (§2)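 Disc diffusion on 4 mm filter discs. Bacteria are grown overnight in LB at 28 C, then adjusted in saline to 1.0 × 10^5 cfu/ml. The suspension is mixed into top agar over peptone agar plates. Plates are incubated 24 h at 28 C, and growth-inhibition zone diameter is measured. Streptomycin and ampicillin controls are applied from a 1 mg/ml stock. Tests are done in duplicate.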

Salmonella typhimurium [3] = experiment: Antimicrobial activity against Salmonella Typhimurium at 10 ug/disk after 24 hrs by disk diffusion assay; assay type: functional, organism-based; settings: Salmonella enterica subsp. enterica serovar Typhimurium; procedure, shortened: as §2
Escherichia coli [4] = experiment: Antimicrobial activity against Escherichia coli at 1 umol/spot after 18 hrs by TLC-bioautographic method; assay type: functional
Procedure, shortened: (§3)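 TLC bioautography. Samples are spotted on silica gel TLC plates, then sprayed with bacteria (1.0 × 10^5 cfu/ml) in tryptic soy broth. Plates are incubated 18 h at 37 C and sprayed with 3% aqueous p-iodonitrotetrazolium violet. After a further 3 h, growth is stopped with 70% EtOH. White zones on a pink background are scored as inhibition-zone diameter with standard errors.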

Salmonella typhimurium [5] = experiment: Antimicrobial activity against Salmonella Typhimurium after 24 hrs by microdilution technique; assay type: functional, Salmonella enterica subsp. enterica serovar Typhimurium; procedure, shortened: as §1
Enterobacter cloacae [6] = experiment: Antimicrobial activity against Enterobacter cloacae at 1 umol/spot after 18 hrs by TLC-bioautographic method; assay type: functional; procedure, shortened: as §3
Bacillus cereus [7] = experiment: Antimicrobial activity against Bacillus cereus at 1 umol/disk after 24 hrs by disk diffusion assay; assay type: functional; procedure, shortened: as §2
Enterobacter cloacae [8] = experiment: Antimicrobial activity against Enterobacter cloacae after 24 hrs by microdilution technique; assay type: functional; procedure, shortened: as §1
Micrococcus flavus [9] = experiment: Antimicrobial activity against Micrococcus flavus at 1 umol/spot after 18 hrs by TLC-bioautographic method; assay type: functional; procedure, shortened: as §3
Salmonella typhimurium [10] = experiment: Antimicrobial activity against Salmonella Typhimurium at 1 umol/spot after 18 hrs by TLC-bioautographic method; assay type: functional, Salmonella enterica subsp. enterica serovar Typhimurium; procedure, shortened: as §3
Escherichia coli [11] = experiment: Antimicrobial activity against Escherichia coli after 24 hrs by microdilution technique; assay type: functional; procedure, shortened: as §1
Pseudomonas aeruginosa [12] = experiment: Antimicrobial activity against Pseudomonas aeruginosa at 1 umol/spot after 18 hrs by TLC-bioautographic method; assay type: functional; procedure, shortened: as §3
Listeria monocytogenes [13] = experiment: Antimicrobial activity against Listeria monocytogenes at 10 ug/disk after 24 hrs by disk diffusion assay; assay type: functional; procedure, shortened: as §2
Bacillus cereus [14] = experiment: Antimicrobial activity against Bacillus cereus at 1 umol/spot after 18 hrs by TLC-bioautographic method; assay type: functional; procedure, shortened: as §3
Pseudomonas aeruginosa [15] = experiment: Antimicrobial activity against Pseudomonas aeruginosa at 10 ug/disk after 24 hrs by disk diffusion assay; assay type: functional; procedure, shortened: as §2
Bacillus cereus [16] = experiment: Antimicrobial activity against Bacillus cereus at 10 ug/disk after 24 hrs by disk diffusion assay; assay type: functional; procedure, shortened: as §2
Micrococcus flavus [17] = experiment: Antimicrobial activity against Micrococcus flavus at 10 ug/disk after 24 hrs by disk diffusion assay; assay type: functional; settings: read-out: IZ; procedure, shortened: as §2
Staphylococcus aureus [18] = experiment: Antimicrobial activity against Staphylococcus aureus at 1 umol/disk after 24 hrs by disk diffusion assay; assay type: functional; procedure, shortened: as §2
Micrococcus flavus [19] = experiment: Antimicrobial activity against Micrococcus flavus after 24 hrs by microdilution technique; assay type: functional; procedure, shortened: as §1
Listeria monocytogenes [20] = experiment: Antimicrobial activity against Listeria monocytogenes at 1 umol/spot after 18 hrs by TLC-bioautographic method; assay type: functional; procedure, shortened: as §3
Listeria monocytogenes [21] = experiment: Antimicrobial activity against Listeria monocytogenes at 1 umol/disk after 24 hrs by disk diffusion assay; assay type: functional; procedure, shortened: as §2
Enterobacter cloacae [22] = experiment: Antimicrobial activity against Enterobacter cloacae at 1 umol/disk after 24 hrs by disk diffusion assay; assay type: functional; procedure, shortened: as §2
Salmonella typhimurium [23] = experiment: Antimicrobial activity against Salmonella Typhimurium at 1 umol/disk after 24 hrs by disk diffusion assay; assay type: functional, organism-based; settings: Salmonella enterica subsp. enterica serovar Typhimurium; procedure, shortened: as §2
Escherichia coli [24] = experiment: Antimicrobial activity against Escherichia coli at 1 umol/disk after 24 hrs by disk diffusion assay; assay type: functional; procedure, shortened: as §2
Bacillus cereus [25] = experiment: Antimicrobial activity against Bacillus cereus after 24 hrs by microdilution technique; assay type: functional; procedure, shortened: as §1
Micrococcus flavus [26] = experiment: Antimicrobial activity against Micrococcus flavus at 1 umol/disk after 24 hrs by disk diffusion assay; assay type: functional; procedure, shortened: as §2
Staphylococcus aureus [27] = experiment: Antimicrobial activity against Staphylococcus aureus at 1 umol/spot after 18 hrs by TLC-bioautographic method; assay type: functional; procedure, shortened: as §3
Listeria monocytogenes [28] = experiment: Antimicrobial activity against Listeria monocytogenes after 24 hrs by microdilution technique; assay type: functional; procedure, shortened: as §1
Pseudomonas aeruginosa [29] = experiment: Antimicrobial activity against Pseudomonas aeruginosa at 1 umol/disk after 24 hrs by disk diffusion assay; assay type: functional; procedure, shortened: as §2
Pseudomonas aeruginosa [30] = experiment: Antimicrobial activity against Pseudomonas aeruginosa after 24 hrs by microdilution technique; assay type: functional; procedure, shortened: as §1
Enterobacter cloacae [31] = experiment: Antimicrobial activity against Enterobacter cloacae at 10 ug/disk after 24 hrs by disk diffusion assay; assay type: functional; procedure, shortened: as §2
Escherichia coli [32] = experiment: Antimicrobial activity against Escherichia coli at 10 ug/disk after 24 hrs by disk diffusion assay; assay type: functional; procedure, shortened: as §2

MIC (Staphylococcus aureus [1]) [µM]	MIC (Salmonella typhimurium [5]; Salmonella enterica) [µM]	MIC (Enterobacter cloacae [8]) [µM]	MIC (Escherichia coli [11]) [µM]	Compound	MBC (Staphylococcus aureus [1]) [µM]	inhibition zone (IZ) (Staphylococcus aureus [2])	inhibition zone (IZ) (Salmonella typhimurium [3])	inhibition zone (IZ) (Escherichia coli [4])	inhibition zone (IZ) (Enterobacter cloacae [6]) [millimeter]	inhibition zone (IZ) (Bacillus cereus [7])	MBC (Enterobacter cloacae [8])	inhibition zone (IZ) (Micrococcus flavus [9])	inhibition zone (IZ) (Salmonella typhimurium [10]) [millimeter]	MBC (Escherichia coli [11]) [µM]	inhibition zone (IZ) (Pseudomonas aeruginosa [12])	inhibition zone (IZ) (Listeria monocytogenes [13])	inhibition zone (IZ) (Bacillus cereus [14])	inhibition zone (IZ) (Pseudomonas aeruginosa [15])	inhibition zone (IZ) (Bacillus cereus [16])	zone of inhibition at 10 µg/disc (Micrococcus flavus [17]) [mm]	further results
189 (≈ 100 µg/mL)	189 (≈ 100 µg/mL)	189 (≈ 100 µg/mL)	189 (≈ 100 µg/mL)	Nc1nc(-c2ccc(Nc3nc(Nc4ccccc4)nc(Nc4ccccc4)n3)cc2)cc(-c2cccs2)n1	378 (≈ 200 µg/mL)	inactive	inactive	inactive	0.08	inactive	378 µM (≈ 200 µg/mL)	0.08 millimeter	0.09	378 (≈ 200 µg/mL)	inactive	inactive	0.09 millimeter	inactive	inactive	6	MBC (Salmonella typhimurium [5]; Salmonella enterica): 378 µM (≈ 200 µg/mL); inhibition zone (IZ) (Staphylococcus aureus [18]): inactive; MBC (Micrococcus flavus [19]): 378 µM (≈ 200 µg/mL); MIC (Micrococcus flavus [19]): 189 µM (≈ 100 µg/mL); inhibition zone (IZ) (Listeria monocytogenes [20]): 0.08 millimeter; inhibition zone (IZ) (Listeria monocytogenes [21]): inactive; inhibition zone (IZ) (Enterobacter cloacae [22]): inactive; inhibition zone (IZ) (Salmonella typhimurium [23]): inactive; inhibition zone (IZ) (Escherichia coli [24]): inactive; MBC (Bacillus cereus [25]): 378 µM (≈ 200 µg/mL); MIC (Bacillus cereus [25]): 189 µM (≈ 100 µg/mL); inhibition zone (IZ) (Micrococcus flavus [26]): 0.04 millimeter; inhibition zone (IZ) (Staphylococcus aureus [27]): 0.03 millimeter; MBC (Listeria monocytogenes [28]): 756 µM (≈ 400 µg/mL); MIC (Listeria monocytogenes [28]): 756 µM (≈ 400 µg/mL); inhibition zone (IZ) (Pseudomonas aeruginosa [29]): inactive; MBC (Pseudomonas aeruginosa [30]): 756 µM (≈ 400 µg/mL); MIC (Pseudomonas aeruginosa [30]): 756 µM (≈ 400 µg/mL); inhibition zone (IZ) (Enterobacter cloacae [31]): inactive; inhibition zone (IZ) (Escherichia coli [32]): inactive
756 (≈ 401 µg/mL)	756 (≈ 401 µg/mL)	756 (≈ 401 µg/mL)	378 (≈ 201 µg/mL)	CC(=O)N1N=C(c2ccc(Nc3nc(Nc4ccccc4)nc(Nc4ccccc4)n3)cc2)CC1c1ccco1 (stereo not given)	756 (≈ 401 µg/mL)	inactive	inactive	inactive	0.09	inactive	inactive	inactive	0.09	756 (≈ 401 µg/mL)	inactive	inactive	inactive	inactive	inactive	10	MBC (Salmonella typhimurium [5]; Salmonella enterica subsp. enterica serovar Typhimurium): inactive; inhibition zone (IZ) (Staphylococcus aureus [18]): inactive; MBC (Micrococcus flavus [19]): 756 µM (≈ 401 µg/mL); MIC (Micrococcus flavus [19]): 378 µM (≈ 201 µg/mL); inhibition zone (IZ) (Listeria monocytogenes [20]): 0.08 millimeter; inhibition zone (IZ) (Listeria monocytogenes [21]): inactive; inhibition zone (IZ) (Enterobacter cloacae [22]): inactive; inhibition zone (IZ) (Salmonella typhimurium [23]): inactive; inhibition zone (IZ) (Escherichia coli [24]): inactive; MBC (Bacillus cereus [25]): 756 µM (≈ 401 µg/mL); MIC (Bacillus cereus [25]): 378 µM (≈ 201 µg/mL); inhibition zone (IZ) (Micrococcus flavus [26]): 0.05 millimeter; inhibition zone (IZ) (Staphylococcus aureus [27]): 0.07 millimeter; MBC (Listeria monocytogenes [28]): inactive; MIC (Listeria monocytogenes [28]): 756 µM (≈ 401 µg/mL); inhibition zone (IZ) (Pseudomonas aeruginosa [29]): inactive; MBC (Pseudomonas aeruginosa [30]): 756 µM (≈ 401 µg/mL); MIC (Pseudomonas aeruginosa [30]): 756 µM (≈ 401 µg/mL); inhibition zone (IZ) (Enterobacter cloacae [31]): inactive; inhibition zone (IZ) (Escherichia coli [32]): inactive
